From PMC3286832 (Nature Communications, 2011)
Numbering of substitutions follows the chain as printed. Names may count otherwise.

B1: GLP–N: N-terminal fragment of GLP (residues 191–280) containing K205 (protein)
chain: LPAPGADVKVHRARKTMPKSVVGLHAASKDPREVREARDHKEPKEEINKNISDFGRQQLLPPFPSLHQSLPQNQCYMATTKSQTACLPFV
modifications: left off: GST, end not stated, kept
B2: GLP–N K205-methylated: GLP–N methylated in vitro at K205 (protein, UniProt Q9H9B1 191-280, looked up, fragment)
chain: B1 chain
modifications: K205 methylated
B3: GLP–N K205R: methylation deficient K205R mutant of GLP–N (protein, UniProt Q9H9B1 191-280, looked up, variant K205R)
chain: B1 chain with K15R
B4: GLP: G9a-like protein, wild-type (protein)
chain: MAAADAEAVPARGEPQQDCCVKTELLGEETPMAADEGSAEKQAGEAHMAADGETNGSCENSDASSHANAAKHTQDSARVNPQDGTNTLTRIAENGVSERDSEAAKQNHVTADDFVQTSVIGSNGYILNKPALQAQPLRTTSTLASSLPGHAAKTLPGGAGKGRTPSAFPQTPAAPPATLGEGSADTEDRKLPAPGADVKVHRARKTMPKSVVGLHAASKDPREVREARDHKEPKEEINKNISDFGRQQLLPPFPSLHQSLPQNQCYMATTKSQTACLPFVLAAAVSRKKKRRMGTYSLVPKKKTKVLKQRTVIEMFKSITHSTVGSKGEKDLGASSLHVNGESLEMDSDEDDSEELEEDDGHGAEQAAAFPTEDSRTSKESMSEADRAQKMDGESEEEQESVDTGEEEEGGDESDLSSESSIKKKFLKRKGKTDSPWIKPARKRRRRSRKKPSGALGSESYKSSAGSAEQTAPGDSTGYMEVSLDSLDLRVKGILSSQAEGLANGPDVLETDGLQEVPLCSCRMETPKSREITTLANNQCMATESVDHELGRCTNSVVKYELMRPSNKAPLLVLCEDHRGRMVKHQCCPGCGYFCTAGNFMECQPESSISHRFHKDCASRVNNASYCPHCGEESSKAKEVTIAKADTTSTVTPVPGQEKGSALEGRADTTTGSAAGPPLSEDDKLQGAASHVPEGFDPTGPAGLGRPTPGLSQGPGKETLESALIALDSEKPKKLRFHPKQLYFSARQGELQKVLLMLVDGIDPNFKMEHQNKRSPLHAAAEAGHVDICHMLVQAGANIDTCSEDQRTPLMEAAENNHLEAVKYLIKAGALVDPKDAEGSTCLHLAAKKGHYEVVQYLLSNGQMDVNCQDDGGWTPMIWATEYKHVDLVKLLLSKGSDINIRDNEENICLHWAAFSGCVDIAEILLAAKCDLHAVNIHGDSPLHIAARENRYDCVVLFLSRDSDVTLKNKEGETPLQCASLNSQVWSALQMSKALQDSAPDRPSPVERIVSRDIARGYERIPIPCVNAVDSEPCPSNYKYVSQNCVTSPMNIDRNITHLQYCVCIDDCSSSNCMCGQLSMRCWYDKDGRLLPEFNMAEPPLIFECNHACSCWRNCRNRVVQNGLRARLQLYRTRDMGWGVRSLQDIPPGTFVCEYVGELISDSEADVREEDSYLFDLDNKDGEVYCIDARFYGNVSRFINHHCEPNLVPVRVFMAHQDLRFPRIAFFSTRLIEAGEQLGFDYGERFWDIKGKLFSCRCGSPKCRHSSAALAQRQASAAQEAQEDGLPDTSSAAAADPL
modifications: left off: HA, end not stated, kept
B5: GLP K205R: HA–GLP K205R mutant (protein)
chain: B4 chain with K205R
modifications: left off: HA, end not stated, kept
B6: GLP K199R: HA–GLP K199R mutant (protein)
chain: B4 chain with K199R
modifications: left off: HA, end not stated, kept
B7: GLP K209R: HA–GLP K209R mutant (protein)
chain: B4 chain with K209R
modifications: left off: HA, end not stated, kept
B8: G9a: H3K9 methyltransferase G9a (protein, UniProt Q96KQ7 2-1210, looked up)
Histone-lysine …: AAAAGAAAAAAAEGEAPAEMGALLLEKETRGATERVHGSLGDTPRSEETLPKATPDSLEPAGPSSPASVTVTVGDEGADTPVGATPLIGDESENLEGDGDLRGGRILLGHATKSFPSSPSKGGSCPSRAKMSMTGAGKSPPSVQSLAMRLLSMPGAQGAAAAGSEPPPATTSPEGQPKVHRARKTMSKPGNGQPPVPEKRPPEIQHFRMSDDVHSLGKVTSDLAKRRKLNSGGGLSEELGSARRSGEVTLTKGDPGSLEEWETVVGDDFSLYYDSYSVDERVDSDSKSEVEALTEQLSEEEEEEEEEEEEEEEEEEEEEEEEDEESGNQSDRSGSSGRRKAKKKWRKDSPWVKPSRKRRKREPPRAKEPRGVNGVGSSGPSEYMEVPLGSLELPSEGTLSPNHAGVSNDTSSLETERGFEELPLCSCRMEAPKIDRISERAGHKCMATESVDGELSGCNAAILKRETMRPSSRVALMVLCETHRARMVKHHCCPGCGYFCTAGTFLECHPDFRVAHRFHKACVSQLNGMVFCPHCGEDASEAQEVTIPRGDGVTPPAGTAAPAPPPLSQDVPGRADTSQPSARMRGHGEPRRPPCDPLADTIDSSGPSLTLPNGGCLSAVGLPLGPGREALEKALVIQESERRKKLRFHPRQLYLSVKQGELQKVILMLLDNLDPNFQSDQQSKRTPLHAAAQKGSVEICHVLLQAGANINAVDKQQRTPLMEAVVNNHLEVARYMVQRGGCVYSKEEDGSTCLHHAAKIGNLEMVSLLLSTGQVDVNAQDSGGWTPIIWAAEHKHIEVIRMLLTRGADVTLTDNEENICLHWASFTGSAAIAEVLLNARCDLHAVNYHGDTPLHIAARESYHDCVLLFLSRGANPELRNKEGDTAWDLTPERSDVWFALQLNRKLRLGVGNRAIRTEKIICRDVARGYENVPIPCVNGVDGEPCPEDYKYISENCETSTMNIDRNITHLQHCTCVDDCSSSNCLCGQLSIRCWYDKDGRLLQEFNKIEPPLIFECNQACSCWRNCKNRVVQSGIKVRLQLYRTAKMGWGVRALQTIPQGTFICEYVGELISDAEADVREDDSYLFDLDNKDGEVYCIDARYYGNISRFINHLCDPNIIPVRVFMLHQDLRFPRIAFFSSRDIRTGEELGFDYGDRFWDIKSKYFTCQCGSEKCKHSAEAIALEQSRLARLDPHPELLPELGSLPPVNT
B9: G9a double mutant (Y1067V/Y1154F): G9a double mutant coexpressed with hDNMT3A (protein, UniProt Q96KQ7 2-1210, looked up, variant Y1067V Y1154F)
Histone-lysine …: B8 Histone-lysine … with Y1066V, Y1153F

Key:
GLP catalytic SET domain = GLP catalytic SET domain (Homo sapiens, UniProt Q9H9B1); test: In vitro methylation assay with GLP catalytic SET domain; type: biochemical; details: [methyl-3H]AdoMet, SDS–PAGE and fluorography / autoradiogram
How it was run: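 E. coli-expressed hG9a or hGLP SET domain (1.6 μM) was incubated with 13.0 μM substrate (mDnmt3a N-terminal fragments or other GST-tagged proteins) and 2.8 μM [methyl-3H]AdoMet in 20 mM Tris–HCl pH 8.5 at 30 °C for 8 min. Products were resolved by SDS–PAGE and detected by fluorography/autoradiography.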

MPP8 = test: In vitro GST pull-down of GLP–N with in vitro translated MPP8; type: binding; details: GST–GLP–N (residues 191–280), in vitro translated 35S–MPP8, autoradiography
How it was run: (§1)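 GST–hGLP–N (residues 191–280, WT or K205R; 3 μg) was premethylated with 3 μg 6xHis–hGLP–SET (residues 955–1,298) and 1.5 mM AdoMet at 30 °C for 2 h. It was immobilised on glutathione agarose (4 °C, 1 h, 1 M NaCl buffer) and washed. Beads were incubated with in vitro translated 35S-labelled full-length MPP8 (WT or W80A) at 4 °C for 2 h, washed with 300 mM NaCl binding buffer, and analysed by SDS–PAGE autoradiography. Input was 5%.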

MPP8–W80A = test: GST pull-down of GLP–N with MPP8-W80A; type: binding; details: in vitro translated 35S–MPP8–W80A
How it was run: as §1

[1] = tested on: hDNMT3A K47 methylation in 293T cells; test: Methylation in 293T cells; type: cell-based, human; details: coexpression in 293T cells, metabolic labelling with 3H-Met or western blot
How it was run: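 GLP stable knockdown 293T cells expressed Myc-hDNMT3A (WT or K47R), with or without Flag-GLP or G9a, for 36 h. Cells were starved 30 min in methionine-free medium with cycloheximide (100 μg ml−1) and chloramphenicol (40 μg ml−1), then labelled 4 h with 10 μCi ml−1 L-[methyl-3H]methionine. Myc-hDNMT3A was immunoprecipitated with anti-Myc, washed with 600 mM NaCl IPH buffer, and detected by autoradiography.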

[2] = tested on: MPP8–GLP interaction in 293T cells; test: Co-immunoprecipitation of MPP8 and GLP in 293T cells; type: cell-based, human
How it was run: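 293T cells (parental, or MPP8 stable knockdown for the chromodomain W80A mutant) were cotransfected with Flag-MPP8 and HA-GLP (WT, K199R, K205R or K209R) for 48 h. Lysates were immunoprecipitated with 1 μg anti-HA or anti-Flag on protein-G agarose, washed with IPH containing 300 or 600 mM NaCl, and analysed by western blot. Input was 5%.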

Molecule | interaction with MPP8–W80A in GST pull-down (MPP8–W80A) | methylation of hDNMT3A in cells [1] | MPP8–GLP interaction in cells [2] | other results
B1 | no interaction was observed | – | – | methylation by GLP (GLP catalytic SET domain): is methylated in vitro by recombinant GLP–SET domain; interaction with MPP8 in GST pull-down (MPP8): a robust direct interaction between GLP–N and MPP8 was observed only when K205 methylation occurs
B2 | no interaction was observed | – | – | –
B3 | no interaction was observed | – | – | methylation by GLP (GLP catalytic SET domain): completely abolishes this GLP-catalyzed methylation; interaction with MPP8 in GST pull-down (MPP8): completely lost the interaction with MPP8
B4 | – | markedly increased | – | –
B5 | – | – | impairs GLP–MPP8 interaction in cells | –
B6 | – | – | had little effect | –
B7 | – | – | had little effect | –
B8 | – | markedly increased | – | –
B9 | – | failed to methylate K47 | – | –
